Reference: ChEMBL document CHEMBL1123716, “Synthesis and tumor uptake of 5-halo-1-(2'-fluoro-2'-deoxy-beta-D-ribofuranosyl)[2-14C]uracils” (J Med Chem, 1987)
“And” between values parts separate entries of the source, which are not always exact repeats. Equal entries are not always repeated.

How the values were obtained:
Conditions in all cases: in vivo
Mus musculus [1] = assay: Tissue distribution in BDF1 female mice bearing an implanted lewis lung tumor after intravenous injection in skin at 24 h.; format: ADME, organism-based, Skin of body
In short: (§1)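 Female BDF₁ mice (18–20 g) carrying transplanted Lewis lung tumor received 23–193 kBq of the [2-¹⁴C]-labeled nucleoside in normal saline via tail vein. The compound was stored as a dry film and reconstituted just before use. Animals were killed at set times, and tissue ¹⁴C was measured by combustion and liquid scintillation. Values are mean ± SD % injected dose per gram of wet tissue, n = 6.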

Mus musculus [2] = assay: Tissue distribution in BDF1 female mice bearing an implanted lewis lung tumor after intravenous injection in skin at 8 h.; format: ADME, organism-based, Skin of body; in short: as §1
Mus musculus [3] = assay: Tissue distribution in BDF1 female mice bearing an implanted lewis lung tumor after intravenous injection in muscle at 2 h.; format: ADME, organism-based; in short: as §1
Mus musculus [4] = assay: Tissue distribution in BDF1 female mice bearing an implanted lewis lung tumor after intravenous injection in stomach at 8 h.; format: ADME, organism-based
In short: (§2)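 Female BDF1 mice (18–20 g) carrying a transplanted Lewis lung tumor were given 23–193 kBq of the [2-14C]-labelled nucleoside in normal saline by tail vein. Animals were killed at set times. Tissue 14C was counted by liquid scintillation, after combustion or directly. Values are percent of injected dose per gram wet tissue, as mean ± standard deviation of six animals.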

Mus musculus [5] = assay: Tissue distribution in BDF1 female mice bearing an implanted lewis lung tumor after intravenous injection in muscle at 1 h.; format: ADME, organism-based; in short: as §1
Mus musculus [6] = assay: Tissue distribution in BDF1 female mice bearing an implanted lewis lung tumor after intravenous injection in skin at 0.5 h.; format: ADME, organism-based, Skin of body; in short: as §1
Mus musculus [7] = assay: Tissue distribution in BDF1 female mice bearing an implanted lewis lung tumor after intravenous injection in lung at 4 h; format: ADME, organism-based; in short: as §1
Mus musculus [8] = assay: Tissue distribution in BDF1 female mice bearing an implanted lewis lung tumor after intravenous injection in stomach at 24 h.; format: ADME, organism-based; in short: as §1
Mus musculus [9] = assay: Tissue distribution in BDF1 female mice bearing an implanted lewis lung tumor after intravenous injection in spleen at 24 h.; format: ADME, organism-based; in short: as §1
Mus musculus [10] = assay: Tissue distribution in BDF1 female mice bearing an implanted lewis lung tumor after intravenous injection in skin at 1 h.; format: ADME, organism-based, Skin of body; in short: as §1
Mus musculus [11] = assay: Tissue distribution in BDF1 female mice bearing an implanted lewis lung tumor after intravenous injection in kidney at 24 h.; format: ADME, organism-based; in short: as §1
Mus musculus [12] = assay: Tissue distribution in BDF1 female mice bearing an implanted lewis lung tumor after intravenous injection in bone at 2 h.; format: ADME, organism-based
In short: (§3)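 Female BDF1 mice (18–20 g) with implanted Lewis lung tumor received the 2-14C compound by tail vein, 23–193 kBq in normal saline, reconstituted from a dry film just before use. Animals were killed at set times and tissues taken for 14C counting by combustion and liquid scintillation. Values are percent injected dose per gram wet tissue, mean ± standard deviation, six animals.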

Mus musculus [13] = assay: Tissue distribution in BDF1 female mice bearing an implanted lewis lung tumor after intravenous injection in stomach at 2 h.; format: ADME, organism-based; in short: as §1
Mus musculus [14] = assay: Tissue distribution in BDF1 female mice bearing an implanted lewis lung tumor after intravenous injection in lung at 24 h.; format: ADME, organism-based; in short: as §1
Mus musculus [15] = assay: Tissue distribution in BDF1 female mice bearing an implanted lewis lung tumor after intravenous injection in lung at 0.5 h.; format: ADME, organism-based; in short: as §1
Mus musculus [16] = assay: Tissue distribution in BDF1 female mice bearing an implanted lewis lung tumor after intravenous injection in liver at 24 h.; format: ADME, organism-based; in short: as §1
Mus musculus [17] = assay: Tissue distribution in BDF1 female mice bearing an implanted lewis lung tumor after intravenous injection in blood at 1 h.; format: ADME, organism-based; in short: as §3
Mus musculus [18] = assay: Tissue distribution in BDF1 female mice bearing an implanted lewis lung tumor after intravenous injection in bone at 4 h.; format: ADME, organism-based; in short: as §3
Mus musculus [19] = assay: Tissue distribution in BDF1 female mice bearing an implanted lewis lung tumor after intravenous injection in blood at 2 h.; format: ADME, organism-based; in short: as §3
Mus musculus [20] = assay: Tissue distribution in BDF1 female mice bearing an implanted lewis lung tumor after intravenous injection in muscle at 0.5 h.; format: ADME, organism-based; in short: as §1
Mus musculus [21] = assay: Tissue distribution in BDF1 female mice bearing an implanted lewis lung tumor after intravenous injection in tumor at 2 h.; format: ADME, organism-based; in short: as §2
Mus musculus [22] = assay: Tissue distribution in BDF1 female mice bearing an implanted lewis lung tumor after intravenous injection in tumor at 0.5 h.; format: ADME, organism-based; in short: as §2
Mus musculus [23] = assay: Tissue distribution in BDF1 female mice bearing an implanted lewis lung tumor after intravenous injection in git(Section of intestine) at 0.25 h.; format: ADME, organism-based; in short: as §3
Mus musculus [24] = assay: Tissue distribution in BDF1 female mice bearing an implanted lewis lung tumor after intravenous injection in lung at 0.25 h.; format: ADME, organism-based; in short: as §1
Mus musculus [25] = assay: Tissue distribution in BDF1 female mice bearing an implanted lewis lung tumor after intravenous injection in liver at 4 h.; format: ADME, organism-based; in short: as §1
Mus musculus [26] = assay: Tissue distribution in BDF1 female mice bearing an implanted lewis lung tumor after intravenous injection in skin at 4 h.; format: ADME, organism-based, Skin of body; in short: as §1
Mus musculus [27] = assay: Tissue distribution in BDF1 female mice bearing an implanted lewis lung tumor after intravenous injection in liver at 8 h.; format: ADME, organism-based; in short: as §1
Mus musculus [28] = assay: Tissue distribution in BDF1 female mice bearing an implanted lewis lung tumor after intravenous injection in heart at 8 h.; format: ADME, organism-based; in short: as §3
Mus musculus [29] = assay: Tissue distribution in BDF1 female mice bearing an implanted lewis lung tumor after intravenous injection in tumor at 24 h.; format: ADME, organism-based; in short: as §2
Mus musculus [30] = assay: Tissue distribution in BDF1 female mice bearing an implanted lewis lung tumor after intravenous injection in heart at 0.5 h.; format: ADME, organism-based; in short: as §3
Mus musculus [31] = assay: Tissue distribution in BDF1 female mice bearing an implanted lewis lung tumor after intravenous injection in heart at 1 h.; format: ADME, organism-based; in short: as §3
Mus musculus [32] = assay: Tissue distribution in BDF1 female mice bearing an implanted lewis lung tumor after intravenous injection in liver at 1 h.; format: ADME, organism-based; in short: as §1
Mus musculus [33] = assay: Tissue distribution in BDF1 female mice bearing an implanted lewis lung tumor after intravenous injection in kidney at 8 h.; format: ADME, organism-based; in short: as §1
Mus musculus [34] = assay: Tissue distribution in BDF1 female mice bearing an implanted lewis lung tumor after intravenous injection in blood at 0.25 h; format: ADME, organism-based; in short: as §3
Mus musculus [35] = assay: Tissue distribution in BDF1 female mice bearing an implanted lewis lung tumor after intravenous injection in spleen at 2 h.; format: ADME, organism-based; in short: as §1
Mus musculus [36] = assay: Tissue distribution in BDF1 female mice bearing an implanted lewis lung tumor after intravenous injection in bone at 24 h.; format: ADME, organism-based; in short: as §3
Mus musculus [37] = assay: Tissue distribution in BDF1 female mice bearing an implanted lewis lung tumor after intravenous injection in tumor at 8 h.; format: ADME, organism-based; in short: as §2
Mus musculus [38] = assay: Tissue distribution in BDF1 female mice bearing an implanted lewis lung tumor after intravenous injection in blood at 24 h.; format: ADME, organism-based; in short: as §3
Mus musculus [39] = assay: Tissue distribution in BDF1 female mice bearing an implanted lewis lung tumor after intravenous injection in kidney at 2 h.; format: ADME, organism-based; in short: as §3
Mus musculus [40] = assay: Tissue distribution in BDF1 female mice bearing an implanted lewis lung tumor after intravenous injection in spleen at 8 h.; format: ADME, organism-based; in short: as §1
Mus musculus [41] = assay: Tissue distribution in BDF1 female mice bearing an implanted lewis lung tumor after intravenous injection in stomach at 1 h.; format: ADME, organism-based; in short: as §1
Mus musculus [42] = assay: Tissue distribution in BDF1 female mice bearing an implanted lewis lung tumor after intravenous injection in heart at 0.25 h.; format: ADME, organism-based; in short: as §3
Mus musculus [43] = assay: Tissue distribution in BDF1 female mice bearing an implanted lewis lung tumor after intravenous injection in blood at 0.5 h.; format: ADME, organism-based; in short: as §3
Mus musculus [44] = assay: Tissue distribution in BDF1 female mice bearing an implanted lewis lung tumor after intravenous injection in git(Section of intestine) at 2 h.; format: ADME, organism-based; in short: as §3
Mus musculus [45] = assay: Tissue distribution in BDF1 female mice bearing an implanted lewis lung tumor after intravenous injection in lung at 2 h.; format: ADME, organism-based; in short: as §1

- Tissue distribution (Mus musculus [1]): 0.01
- Tissue distribution (Mus musculus [2]): 0.02
- Tissue distribution (Mus musculus [3]): 0.15
- Tissue distribution (Mus musculus [4]): 0.05
- Tissue distribution (Mus musculus [5]): 0.27
- Tissue distribution (Mus musculus [6]): 1.24
- Tissue distribution (Mus musculus [7]): 0.06
- Tissue distribution (Mus musculus [8]): 0.01
- Tissue distribution (Mus musculus [9]): 0.06
- Tissue distribution (Mus musculus [10]): 0.36
- Tissue distribution (Mus musculus [11]): 0.03
- Tissue distribution (Mus musculus [12]): 0.08
- Tissue distribution (Mus musculus [13]): 0.31
- Tissue distribution (Mus musculus [14]): 0.01
- Tissue distribution (Mus musculus [15]): 1.41
- Tissue distribution (Mus musculus [16]): 0.02
- Tissue distribution (Mus musculus [17]): 0.58
- Tissue distribution (Mus musculus [18]): 0.04
- Tissue distribution (Mus musculus [19]): 0.18
- Tissue distribution (Mus musculus [20]): 0.78
- Tissue distribution (Mus musculus [21]): 0.34
- Tissue distribution (Mus musculus [22]): 1.82
- Tissue distribution (Mus musculus [23]): 1.91
- Tissue distribution (Mus musculus [24]): 2.73
- Tissue distribution (Mus musculus [25]): 0.05
- Tissue distribution (Mus musculus [26]): 0.04
- Tissue distribution (Mus musculus [27]): 0.03
- Tissue distribution (Mus musculus [28]): 0.03
- Tissue distribution (Mus musculus [29]): 0.03
- Tissue distribution (Mus musculus [30]): 1.56
- Tissue distribution (Mus musculus [31]): 0.53
- Tissue distribution (Mus musculus [32]): 0.47 and 0.6
- Tissue distribution (Mus musculus [33]): 0.09
- Tissue distribution (Mus musculus [34]): 3.54
- Tissue distribution (Mus musculus [35]): 0.34
- Tissue distribution (Mus musculus [36]): 0.01
- Tissue distribution (Mus musculus [37]): 0.07
- Tissue distribution (Mus musculus [38]): 0.01
- Tissue distribution (Mus musculus [39]): 1.6
- Tissue distribution (Mus musculus [40]): 0.15
- Tissue distribution (Mus musculus [41]): 0.27
- Tissue distribution (Mus musculus [42]): 3.07
- Tissue distribution (Mus musculus [43]): 1.82
- Tissue distribution (Mus musculus [44]): 0.17
- Tissue distribution (Mus musculus [45]): 0.14
Compound: O=c1[nH]c(=O)n([C@H]2O[C@@H](CO)[C@H](O)[C@H]2F)cc1Cl
